Source: PubChem BioAssay
Only some compounds are listed: those with a hit (about 3.9% of all), similar ones and a draw of the others.
TAAR1 agonist: agonists of human TAAR1. actives 0.99% (n = 360,000). CHO RD-HGA16 TAAR1, Fluo-8 calcium fluorescence; vehicle wells 0%, saturating PEA agonist 100%. activation, % at 3 µM. Q96RJ0. AID 624467;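 active = activation above the mean activation of all test compounds in the run plus 3 SD, cut at about 38% in these data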
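System: CHO-derived RD-HGA16 cells with stable Gα16 and human TAAR1. Times: 17-24 h plating, Fluo-8 75 min 37 °C, 30 min RT. Measured by: calcium-sensitive Fluo-8 signal, excitation 470-495, emission 515-575 nm. Read-out basis: % activation relative to PEA EC100 response. Control set: DMSO and PEA EC100. Repeats: no replicates (n 1).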
CRFBP-R2 block: blocks CRF-induced signaling of the CRF-BP/CRF-R2 complex. actives 0.59% (n = 350,000). AID 588475. HEK293 CRF-R2/CRF-BP, CRF-induced calcium fluorescence. inhibition, % at 11.8 µM;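 active = inhibition of the ligand-induced calcium signal above about 50% at the single tested concentration, limit read from the data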
TAAR1 antag: antagonists of human TAAR1; Q96RJ0; CHO RD-HGA16 TAAR1, Fluo-8 calcium fluorescence, antagonist; inhibition, % at 3 µM; actives 1.5% (n = 360,000);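 active = inhibition above a per-plate cutoff, the mean inhibition of test compounds on that plate plus 3 SD, cut at about 49% in these data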;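 also: 0% = DMSO plus EC80 beta-PEA response and 100% = DMSO alone without agonist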
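System: CHO RD-HGA16 cells bearing hTAAR1. Reagent: EC80 β-phenethylamine stimulus. Schedule: seeding 17-24 h prior, 75-min 37 °C, 30-min RT dye loading. Signal: Fluo-8 intracellular calcium dye fluorescence, real-time kinetic reads. Read-out: % inhibition from peak post-agonist over basal fluorescence ratio. Benchmarks: vehicle wells and EC80 agonist wells. Replicates: n of 1.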
CRFR2-BP ag: agonists of human CRF-binding protein/CRF-R2 receptor complex | HEK293 CRF-R2/CRF-BP, calcium dye fluorescence (FLIPR); percent of saturating CRF peptide response | activation, % at 13.2 µM | actives 0.46% (n = 350,000);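 active = activation of at least 50%, plus an integration ratio under a set limit after plate pattern correction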;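 also: plate controls were neutral control wells without compound for no effect and CRF at EC100 for full effect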
ANO1 activ: activates or potentiates the mouse TMEM16A chloride channel | HEK293 TMEM16A/YFP-H148Q/I152L, iodide quench fluorescence; active compounds read low | AID 623877 | actives 0.3% (n = 340,000) | B-score at 10 µM | Q8BHY3;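 active = fluorescence-ratio B-score plate-corrected deviation score at least 3 library SD below zero, with starting fluorescence score within 5 deviations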;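 also: channel opened by trigger with iodide after compound preincubation; score built on the fluorescence ratio of max minus min over baseline; more negative score means more quench and so TMEM16A activation or potentiation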
TMEM16A inh: blocks the mouse calcium-activated chloride channel TMEM16A; Q8BHY3; actives 1.2% (n = 310,000); normalized B-score (activity score, 25-100; higher = stronger inhibition) at 10 µM; HEK293 TMEM16A/YFP iodide influx fluorescence, ionomycin;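 active = ratio plate-corrected score three or more library SD toward inhibition, starting fluorescence score within five deviations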;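 also: score derived from kinetic fluorescence span divided by baseline fluorescence per well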
* marks the source's active call; other numbers are inactive results; i = inactive; . = no result shown.

SMILES | TAAR1 agonist | CRFBP-R2 block | TAAR1 antag | CRFR2-BP ag | ANO1 activ | TMEM16A inh
Cc1cccc(CCN2CCN=C2Nc2ccccc2)c1 | 28.4 | 10.4 | 22.4 | 56.1* | i | i
Cc1ccsc1CN(C)CC(=O)NCC(=O)Nc1ccc(F)cc1 | 1.8 | 2.5 | 5.9 | -1.5 | i | .
CC(/C=N/NC(=O)c1sc(N)nc1C)=C\c1ccccc1 | 40.2* | -8.4 | -14.1 | -0.5 | i | i
COc1ccc(CCNC(=S)NCCc2ccc(OC)c(OC)c2)cc1OC | 1.4 | -12.2 | -1.7 | -1.4 | i | 25*
N#Cc1ccccc1S(=O)(=O)N1CCN(Cc2cc3c(cc2Br)OCCO3)CC1 | 0.1 | -8.3 | 10.0 | 3.6 | . | .
C[C@@H](C(=O)NCc1ccccn1)[C@H]1C[C@]1(C)[C@H](NC(=O)OCc1ccccc1)c1ccccc1 | 15.6 | 4.1 | 49.1* | -4.6 | i | i
COc1cccc(NC(=O)CNC(C)CCC(C)C)c1 (stereo not given) | 37.6* | -17.3 | 3.7 | 2.1 | i | i
Cc1ccc(S(=O)(=O)NC(=O)NC2=NC(C)(C)N(c3ccc(Cl)c(Cl)c3)C(N)=N2)cc1 | 3.0 | . | -8.6 | . | . | .
CCOc1ccc(N(CC(=O)NC2CCCCC2)C(=O)CCC(=O)Nc2cc(C)ccn2)cc1 | 0.5 | -3.1 | -19.1 | -0.1 | i | i
CC(=O)OC1CCC2(C)C(COc3ccc4ccc(=O)oc4c3)C(C)(O)CCC2C1(C)C (stereo not given) | 16.0 | 26.1 | 55.6* | 1.3 | i | i
COc1ccc(CCNC(=O)C2CC(c3ccccc3F)=NO2)cc1 (stereo not given) | 12.1 | 9.0 | -0.5 | -2.4 | i | i
COc1cccc(CSc2nnc(C(F)(F)F)n2Cc2ccc(F)cc2)c1 | 5.0 | 64.3* | -12.5 | -1.5 | i | i
CC(OC(=O)c1ccc(-c2ccc(O)cc2)cc1)C(=O)NC1CCCCC1C (stereo not given) | 2.2 | 59.9* | 1.8 | -0.5 | i | i
Cc1ccc(NC(=O)c2ccccc2NS(=O)(=O)c2ccc(Cl)s2)cc1 | 4.2 | 79.7* | 28.1 | 64.6* | i | i
Cc1ccc(NC(=O)N2CCc3ccccc3C2)cc1C | 30.7 | -3.7 | 16.3 | -2.1 | i | i
Cc1nc2c(c(=O)c3ccccc3n2C)c(=O)n1-c1ccccc1 | -1.4 | 22.9 | -1.9 | -2.3 | i | i
C#CCOCCOCCOCCNc1nc(N2CCN(C(=O)CCCCCCCCCCNC(=O)[C@H]([C@@H](C)CC)n3cc(CCCCN=C(N)N)nn3)CC2)nc(N2CCN(C(=O)CCCCCCCCCCNC(=O)[C@H](CO)n3cc(CCCCCN)nn3)CC2)n1 | . | -188.7 | . | 76.0* | -19.9* | 100*
Cc1cc2c(=O)n(Cc3ccco3)c(SCC(=O)c3ccc(Cl)s3)nc2s1 | 14.7 | 19.1 | 7.5 | -2.2 | i | 25*
CCOCCCNC(=O)C(c1ccc(OC)cc1)N(Cc1ccc2c(c1)OCO2)C(=O)c1ccccn1 (stereo not given) | 6.2 | -5.1 | -4.1 | 1.3 | i | i
CCCN(CC(=O)Nc1ccccc1C)C(=O)c1ccc2c(c1)S(=O)(=O)N=C1CCCCCN12 | 7.6 | 11.7 | 15.5 | -0.9 | i | .
Cc1ccc(C(=O)N2CCCc3ccccc32)c(F)c1F | 7.3 | 10.0 | -17.6 | -1.1 | i | i
CCOCCCNc1nc(C(F)(F)F)nc2c1nnn2Cc1ccccc1Cl | -0.8 | -24.6 | 5.3 | 5.0 | i | i
Cc1ccc(Cc2c(-c3ccc(Cl)cc3)nc3cc(C)ccn23)cc1 | 1.1 | 8.0 | 21.8 | 2.5 | . | .
CCC1Oc2ccccc2N(CC(=O)N2CC(C)CC(C)C2)C1=O (stereo not given) | 1.4 | -14.7 | -9.7 | -0.8 | . | .
CCOc1ccc(C(C(=O)NC2CCCCC2)N(C(=O)c2csnn2)C2CC2)cc1 (stereo not given) | 0.2 | 3.9 | -5.0 | -1.0 | i | i
CCCC(=O)NC(Nc1ccccc1F)C(Cl)(Cl)Cl (stereo not given) | . | . | . | . | . | 100*
COc1ccc(NC(=O)COc2ccccc2)c(OC)c1 | 8.7 | 17.1 | -0.3 | -0.4 | i | i
COc1ccc(N2CCN(C3CCCCC3NS(=O)(=O)c3ccc(Cl)cc3)CC2)cc1 (stereo not given) | -1.6 | -37.1 | -15.2 | 70.2* | i | i
